Experimental data taken from ChEMBL document CHEMBL5661979, “Pharmacological inhibition of BMK1 suppresses tumor growth through promyelocytic leukemia protein” (Cancer Cell, 2010).

Tests used:
[1] = target: Cyclin-dependent kinase 13 (Homo sapiens, UniProt Q14004); assay: Inhibition of CHED in human HeLa cells lysate at 2 uM pre incubated for 15 mins followed by ADP acyl phosphate probe addition and measured after 10 mins by LC-MS/MS analysis relative to control; type: subcellular; settings: time 25.0 min
Summary of the method: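 KiNativ profiling in HeLa lysate (5 mg/mL total protein). Lysate incubated 15 min with inhibitor at 50, 10, 2, 0.8 or 0 μM. ATP or ADP acylphosphate probe then added (5 μM final) and reacted 10 min. Reaction stopped with urea and analysed by targeted MS, using up to four fragment ions per kinase peptide-probe conjugate. % inhibition taken against untreated lysate. Run in duplicate.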

[2] = target: Serine/threonine-protein kinase Chk1 (Homo sapiens, UniProt O14757); assay: Inhibition of CHK1 inactive site in human HeLa cells lysate pre incubated for 15 mins followed by ATP acyl phosphate probe addition and measured after 10 mins by LC-MS/MS analysis; type: subcellular
[3] = Inhibition of PRKX/PRKY in human HeLa cells lysate at 10 uM pre incubated for 15 mins followed by ADP acyl phosphate probe addition and measured after 10 mins by LC-MS/MS analysis relative to control; settings: 25 min, condition cancer
[4] = target: T1, Serine/threonine-protein kinase D3 (Homo sapiens) (UniProt O94806); assay: Inhibition of PKD3 in human HeLa cells lysate at 2 uM pre incubated for 15 mins followed by ADP acyl phosphate probe addition and measured after 10 mins by LC-MS/MS analysis relative to control; type: subcellular; settings: time 25.0 min
T1 sequence (whole entry): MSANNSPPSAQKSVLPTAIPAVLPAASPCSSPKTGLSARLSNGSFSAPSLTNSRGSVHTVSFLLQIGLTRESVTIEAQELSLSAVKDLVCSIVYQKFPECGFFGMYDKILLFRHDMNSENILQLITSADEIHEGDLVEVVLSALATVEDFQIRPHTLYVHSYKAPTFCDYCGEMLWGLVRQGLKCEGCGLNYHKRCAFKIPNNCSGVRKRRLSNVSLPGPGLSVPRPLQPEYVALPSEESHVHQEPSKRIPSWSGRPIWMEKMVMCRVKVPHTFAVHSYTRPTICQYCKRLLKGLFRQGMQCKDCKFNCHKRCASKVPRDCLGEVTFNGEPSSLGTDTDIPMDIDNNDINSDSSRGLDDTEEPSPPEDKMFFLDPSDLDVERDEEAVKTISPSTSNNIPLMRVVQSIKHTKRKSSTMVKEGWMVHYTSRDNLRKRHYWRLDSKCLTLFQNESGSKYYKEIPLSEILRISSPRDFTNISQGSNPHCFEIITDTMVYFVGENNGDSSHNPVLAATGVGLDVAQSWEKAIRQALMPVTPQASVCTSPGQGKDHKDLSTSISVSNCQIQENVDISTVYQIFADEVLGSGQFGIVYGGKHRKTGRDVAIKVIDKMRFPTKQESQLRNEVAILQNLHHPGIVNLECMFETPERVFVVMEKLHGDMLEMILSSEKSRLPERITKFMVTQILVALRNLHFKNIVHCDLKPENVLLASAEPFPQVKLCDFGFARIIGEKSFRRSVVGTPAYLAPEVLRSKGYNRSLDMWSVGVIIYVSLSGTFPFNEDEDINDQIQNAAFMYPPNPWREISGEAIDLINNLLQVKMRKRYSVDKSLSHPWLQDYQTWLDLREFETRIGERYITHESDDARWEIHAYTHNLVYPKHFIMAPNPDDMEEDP

[5] = target: Serine/threonine-protein kinase PLK4 (Homo sapiens, UniProt O00444); assay: Binding affinity to PLK4 (unknown origin) assessed as dissociation constant by ATP-competition binding assay
[6] = target: T2, Non-receptor tyrosine-protein kinase TNK1 (Homo sapiens) (UniProt Q13470); assay: Inhibition of TNK1 in human HeLa cells lysate at 50 uM pre incubated for 15 mins followed by ADP acyl phosphate probe addition and measured after 10 mins by LC-MS/MS analysis relative to control; type: subcellular; settings: time 25.0 min
T2 sequence (whole entry): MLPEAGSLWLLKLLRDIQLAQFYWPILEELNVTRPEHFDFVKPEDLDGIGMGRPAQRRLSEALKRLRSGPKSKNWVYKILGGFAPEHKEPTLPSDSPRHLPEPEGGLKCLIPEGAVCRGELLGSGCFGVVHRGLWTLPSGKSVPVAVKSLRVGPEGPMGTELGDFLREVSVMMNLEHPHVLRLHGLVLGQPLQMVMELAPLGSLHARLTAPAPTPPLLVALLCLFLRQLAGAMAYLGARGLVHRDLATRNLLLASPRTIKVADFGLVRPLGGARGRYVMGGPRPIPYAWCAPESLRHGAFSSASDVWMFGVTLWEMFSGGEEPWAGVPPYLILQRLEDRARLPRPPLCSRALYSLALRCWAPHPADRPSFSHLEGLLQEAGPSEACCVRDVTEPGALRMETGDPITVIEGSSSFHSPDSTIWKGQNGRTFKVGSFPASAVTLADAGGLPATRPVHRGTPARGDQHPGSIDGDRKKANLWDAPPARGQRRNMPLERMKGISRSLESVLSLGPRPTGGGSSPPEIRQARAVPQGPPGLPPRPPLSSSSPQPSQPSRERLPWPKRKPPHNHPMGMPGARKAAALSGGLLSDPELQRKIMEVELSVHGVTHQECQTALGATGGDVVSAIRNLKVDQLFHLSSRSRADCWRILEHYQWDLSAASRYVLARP

[7] = target: Serine/threonine-protein kinase/endoribonuclease IRE1 (Homo sapiens, UniProt O75460); assay: Inhibition of IRE1 in human HeLa cells lysate at 10 uM pre incubated for 15 mins followed by ADP acyl phosphate probe addition and measured after 10 mins by LC-MS/MS analysis relative to control; type: subcellular; settings: time 25.0 min
[8] = Inhibition of PCTAIRE2/PCTAIRE3 in human HeLa cells lysate pre incubated for 15 mins followed by ADP acyl phosphate probe addition and measured after 10 mins by LC-MS/MS analysis; type: subcellular
[9] = target: STE20-like serine/threonine-protein kinase (Homo sapiens, UniProt Q9H2G2); assay: Inhibition of SLK in human HeLa cells lysate at 2 uM pre incubated for 15 mins followed by ADP acyl phosphate probe addition and measured after 10 mins by LC-MS/MS analysis relative to control; type: subcellular; settings: time 25.0 min
[10] = target: Ribosomal protein S6 kinase alpha-1 (Homo sapiens, UniProt Q15418); assay: Inhibition of RSK1 domain 2 K2 site in human HeLa cells lysate at 10 uM pre incubated for 15 mins followed by ADP acyl phosphate probe addition and measured after 10 mins by LC-MS/MS analysis relative to control; type: subcellular; settings: time 25.0 min
[11] = target: Dual specificity protein kinase CLK3 (Homo sapiens, UniProt P49761); assay: Inhibition of CLK3 in human HeLa cells lysate at 50 uM pre incubated for 15 mins followed by ADP acyl phosphate probe addition and measured after 10 mins by LC-MS/MS analysis relative to control; type: subcellular; settings: time 25.0 min
Chain of Dual specificity protein kinase CLK3 (P49761 whole entry, looked up): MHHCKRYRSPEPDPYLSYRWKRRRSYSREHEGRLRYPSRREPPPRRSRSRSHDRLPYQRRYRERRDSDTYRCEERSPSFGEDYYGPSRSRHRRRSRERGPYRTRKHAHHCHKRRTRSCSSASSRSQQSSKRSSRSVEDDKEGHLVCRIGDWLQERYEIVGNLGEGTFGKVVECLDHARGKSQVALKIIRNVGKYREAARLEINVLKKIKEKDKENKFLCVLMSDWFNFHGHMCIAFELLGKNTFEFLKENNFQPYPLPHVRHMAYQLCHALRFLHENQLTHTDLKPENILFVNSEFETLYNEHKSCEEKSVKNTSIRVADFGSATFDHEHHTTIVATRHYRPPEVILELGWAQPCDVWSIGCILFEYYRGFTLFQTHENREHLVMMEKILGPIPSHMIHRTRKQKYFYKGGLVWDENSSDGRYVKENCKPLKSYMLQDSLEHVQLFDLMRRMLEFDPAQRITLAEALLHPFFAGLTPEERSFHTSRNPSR

Chain of Serine/threonine-protein kinase Chk1 (O14757 whole entry): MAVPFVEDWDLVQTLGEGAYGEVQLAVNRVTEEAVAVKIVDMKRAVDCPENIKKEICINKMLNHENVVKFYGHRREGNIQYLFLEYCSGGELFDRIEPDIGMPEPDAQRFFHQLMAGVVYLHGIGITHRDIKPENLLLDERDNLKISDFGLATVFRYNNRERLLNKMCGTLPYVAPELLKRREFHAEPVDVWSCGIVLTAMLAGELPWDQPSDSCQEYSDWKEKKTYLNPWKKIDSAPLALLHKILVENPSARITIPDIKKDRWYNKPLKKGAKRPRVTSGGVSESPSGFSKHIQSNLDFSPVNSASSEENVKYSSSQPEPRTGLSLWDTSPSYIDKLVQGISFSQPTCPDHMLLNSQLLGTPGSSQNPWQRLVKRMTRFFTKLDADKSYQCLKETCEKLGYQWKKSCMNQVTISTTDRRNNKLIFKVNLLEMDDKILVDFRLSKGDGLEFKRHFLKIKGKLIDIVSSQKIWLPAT
Chain of Cyclin-dependent kinase 13 (Q14004 whole entry, looked up, the tested form may be a part): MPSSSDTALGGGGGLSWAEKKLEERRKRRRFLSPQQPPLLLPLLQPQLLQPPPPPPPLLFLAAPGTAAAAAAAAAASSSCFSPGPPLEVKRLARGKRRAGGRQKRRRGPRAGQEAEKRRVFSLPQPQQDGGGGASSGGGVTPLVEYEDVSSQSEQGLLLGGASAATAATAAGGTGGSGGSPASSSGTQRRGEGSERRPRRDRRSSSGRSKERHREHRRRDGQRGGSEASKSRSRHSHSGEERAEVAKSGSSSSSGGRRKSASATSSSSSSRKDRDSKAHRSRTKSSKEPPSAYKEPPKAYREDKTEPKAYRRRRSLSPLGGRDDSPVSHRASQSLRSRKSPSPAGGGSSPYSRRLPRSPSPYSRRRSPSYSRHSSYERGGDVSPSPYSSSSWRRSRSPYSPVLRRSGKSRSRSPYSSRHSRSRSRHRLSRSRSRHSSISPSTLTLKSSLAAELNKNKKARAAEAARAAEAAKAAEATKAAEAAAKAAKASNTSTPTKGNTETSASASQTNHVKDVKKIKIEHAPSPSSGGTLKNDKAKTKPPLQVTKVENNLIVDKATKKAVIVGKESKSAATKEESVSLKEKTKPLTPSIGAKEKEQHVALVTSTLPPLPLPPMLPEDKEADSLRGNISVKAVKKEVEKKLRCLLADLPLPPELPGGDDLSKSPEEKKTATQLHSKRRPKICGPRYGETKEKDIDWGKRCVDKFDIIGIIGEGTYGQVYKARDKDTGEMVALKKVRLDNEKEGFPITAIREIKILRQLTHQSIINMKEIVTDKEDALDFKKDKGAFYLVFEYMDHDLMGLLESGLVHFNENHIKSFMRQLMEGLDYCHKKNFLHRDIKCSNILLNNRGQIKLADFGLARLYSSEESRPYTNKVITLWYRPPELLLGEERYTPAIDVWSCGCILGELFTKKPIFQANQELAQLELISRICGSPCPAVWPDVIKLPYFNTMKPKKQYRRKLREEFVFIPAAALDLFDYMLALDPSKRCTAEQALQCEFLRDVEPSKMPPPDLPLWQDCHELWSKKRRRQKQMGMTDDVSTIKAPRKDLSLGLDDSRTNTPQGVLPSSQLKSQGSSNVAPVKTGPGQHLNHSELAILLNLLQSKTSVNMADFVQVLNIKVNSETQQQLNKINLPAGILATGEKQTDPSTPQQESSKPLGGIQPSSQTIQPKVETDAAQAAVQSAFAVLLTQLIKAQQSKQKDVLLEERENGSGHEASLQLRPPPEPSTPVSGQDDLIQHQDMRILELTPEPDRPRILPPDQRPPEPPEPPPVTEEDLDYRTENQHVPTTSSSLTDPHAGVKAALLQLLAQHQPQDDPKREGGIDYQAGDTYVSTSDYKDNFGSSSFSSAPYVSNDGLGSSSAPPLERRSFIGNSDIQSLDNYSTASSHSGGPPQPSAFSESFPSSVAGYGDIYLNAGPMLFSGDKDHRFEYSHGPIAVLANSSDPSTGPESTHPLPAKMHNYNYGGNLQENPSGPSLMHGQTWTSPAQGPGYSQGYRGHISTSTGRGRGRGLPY
Chain of Serine/threonine-protein kinase PLK4 (O00444 whole entry): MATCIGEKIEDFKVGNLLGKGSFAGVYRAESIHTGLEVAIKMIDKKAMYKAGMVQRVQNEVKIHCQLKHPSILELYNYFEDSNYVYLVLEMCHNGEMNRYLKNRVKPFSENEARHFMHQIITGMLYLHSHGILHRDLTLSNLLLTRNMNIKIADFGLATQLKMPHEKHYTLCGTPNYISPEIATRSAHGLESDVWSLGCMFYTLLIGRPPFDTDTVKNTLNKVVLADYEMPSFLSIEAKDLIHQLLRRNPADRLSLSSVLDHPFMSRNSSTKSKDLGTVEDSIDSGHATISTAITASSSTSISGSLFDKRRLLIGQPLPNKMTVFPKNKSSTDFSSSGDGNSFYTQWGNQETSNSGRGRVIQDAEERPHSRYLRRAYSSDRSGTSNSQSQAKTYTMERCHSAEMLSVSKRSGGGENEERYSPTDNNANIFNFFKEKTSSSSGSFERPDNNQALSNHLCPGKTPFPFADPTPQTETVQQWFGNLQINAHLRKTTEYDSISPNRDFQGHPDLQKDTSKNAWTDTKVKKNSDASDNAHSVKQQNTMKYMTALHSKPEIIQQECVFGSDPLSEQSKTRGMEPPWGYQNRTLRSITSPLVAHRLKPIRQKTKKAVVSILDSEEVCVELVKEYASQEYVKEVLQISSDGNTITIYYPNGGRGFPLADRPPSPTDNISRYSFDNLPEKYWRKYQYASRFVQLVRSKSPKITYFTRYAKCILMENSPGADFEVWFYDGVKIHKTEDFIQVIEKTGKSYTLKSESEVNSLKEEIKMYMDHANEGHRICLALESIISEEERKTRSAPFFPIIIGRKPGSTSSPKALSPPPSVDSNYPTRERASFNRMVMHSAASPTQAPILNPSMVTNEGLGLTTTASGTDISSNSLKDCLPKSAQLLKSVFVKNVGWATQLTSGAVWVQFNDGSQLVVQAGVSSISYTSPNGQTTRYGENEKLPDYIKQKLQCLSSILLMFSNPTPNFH
Chain of Serine/threonine-protein kinase/endoribonuclease IRE1 (O75460 19-977 limits assumed): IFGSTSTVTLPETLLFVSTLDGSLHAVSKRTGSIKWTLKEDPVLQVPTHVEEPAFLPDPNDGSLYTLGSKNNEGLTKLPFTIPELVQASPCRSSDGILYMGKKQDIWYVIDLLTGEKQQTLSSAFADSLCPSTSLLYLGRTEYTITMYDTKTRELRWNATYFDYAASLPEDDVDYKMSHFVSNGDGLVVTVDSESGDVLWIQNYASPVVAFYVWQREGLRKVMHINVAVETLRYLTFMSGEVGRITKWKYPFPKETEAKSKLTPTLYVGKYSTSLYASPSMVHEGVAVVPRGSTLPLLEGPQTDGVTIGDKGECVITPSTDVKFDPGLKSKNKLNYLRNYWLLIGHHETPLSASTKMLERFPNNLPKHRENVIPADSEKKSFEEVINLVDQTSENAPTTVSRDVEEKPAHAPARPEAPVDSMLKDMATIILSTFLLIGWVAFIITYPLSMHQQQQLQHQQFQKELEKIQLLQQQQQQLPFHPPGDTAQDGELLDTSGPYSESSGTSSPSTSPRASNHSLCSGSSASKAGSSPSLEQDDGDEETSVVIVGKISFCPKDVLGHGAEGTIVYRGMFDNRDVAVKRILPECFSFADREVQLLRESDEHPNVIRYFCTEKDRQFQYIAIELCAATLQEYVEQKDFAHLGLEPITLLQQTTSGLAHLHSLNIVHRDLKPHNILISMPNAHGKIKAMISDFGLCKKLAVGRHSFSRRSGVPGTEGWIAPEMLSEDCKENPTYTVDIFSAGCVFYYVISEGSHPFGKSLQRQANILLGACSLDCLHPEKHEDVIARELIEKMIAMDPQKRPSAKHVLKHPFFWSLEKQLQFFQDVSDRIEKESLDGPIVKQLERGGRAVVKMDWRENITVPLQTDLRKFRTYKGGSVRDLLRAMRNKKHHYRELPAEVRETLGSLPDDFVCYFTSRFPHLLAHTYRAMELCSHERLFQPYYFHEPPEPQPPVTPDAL

Structure (SMILES): CCOc1cc(N2CCC(O)CC2)ccc1Nc1ncc2c(n1)N(C)c1ccccc1C(=O)N2C
- inhibition [1]: 28.1%
- IC50 [2]: > 50 µM
- inhibition at 10 µM [3]: -14.3%
- inhibition [4]: 5.5%
- Kd [5]: 0.6 µM
- inhibition [6]: 82.2%
- inhibition [7]: 15.6%
- IC50 [8]: > 50 µM
- inhibition [9]: 13.3%
- inhibition [10]: 5.4%
- inhibition [11]: 32.6%
